According to ChEMBL document CHEMBL4373711, “Development of 3,5-Dinitrophenyl-Containing 1,2,4-Triazoles and Their Trifluoromethyl Analogues as Highly Efficient Antitubercular Agents Inhibiting Decaprenylphosphoryl-β-d-ribofuranose 2'-Oxidase” (J Med Chem, 2019):

Columns and labels:
[1] = Selectivity index, ratio of IC50 for human HepG2 cells to MIC>99 for antimycobacterial activity against multi-drug resistant Mycobacterium tuberculosis 9449/2007 after 21 days; assay type: toxicity; conditions: read-out: Selectivity Index
Procedure, shortened: (§1)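 SI from HepG2 IC50 and M. tuberculosis MIC. HepG2 cells: DMEM + 10% FBS + 1 mM pyruvate, 10,000/well, 48 h treatment, 0.1% DMSO and 10% SDS controls, MTS absorbance at 490 nm.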

[2] = Selectivity index, ratio of IC50 for human HepG2 cells to MIC>99 for antimycobacterial activity against multi-drug resistant Mycobacterium tuberculosis Praha 4 after 14 days; assay type: toxicity; conditions: read-out: Selectivity Index; procedure, shortened: as §1
[3] = Selectivity index, ratio of IC50 for human A431 cells to MIC>99 for antimycobacterial activity against multi-drug resistant Mycobacterium tuberculosis 8666/2010 after 21 days; assay type: toxicity; conditions: read-out: Selectivity Index
[4] = Selectivity index, ratio of IC50 for human HepG2 cells to MIC>99 for antimycobacterial activity against multi-drug resistant Mycobacterium tuberculosis 8666/2010 after 21 days; assay type: toxicity; conditions: read-out: Selectivity Index; procedure, shortened: as §1
[5] = tested on: Mycobacterium tuberculosis; experiment: Antimycobacterial activity against multi-drug resistant Mycobacterium tuberculosis 9449/2007 after 14 days; assay type: functional; conditions: 9449/2007, 336 h
Procedure, shortened: (§2)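 M. tuberculosis strains (H37Rv and clinical MDR/XDR isolates) tested by microdilution in Šula's semisynthetic medium. Compounds were dissolved in DMSO and tested at 32 to 0.03 µM in twofold steps. Inoculum was a 1.0 McFarland suspension diluted 10-3. Plates were incubated at 37 °C and read at 14 and 21 days.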

[6] = Selectivity index, ratio of IC50 for human HepG2 cells to MIC>99 for antimycobacterial activity against multi-drug resistant Mycobacterium tuberculosis Praha 1 after 14 days; assay type: toxicity; conditions: read-out: Selectivity Index; procedure, shortened: as §1
[7] = Selectivity index, ratio of IC50 for human A431 cells to MIC>99 for antimycobacterial activity against multi-drug resistant Mycobacterium tuberculosis 7357/1998 after 21 days; assay type: toxicity; conditions: read-out: Selectivity Index
[8] = tested on: Mycobacterium tuberculosis; experiment: Antimycobacterial activity against multi-drug resistant Mycobacterium tuberculosis 234/2005 after 21 days; assay type: functional; conditions: 234/2005, 504 h; procedure, shortened: as §2
[9] = Selectivity index, ratio of IC50 for human HepG2 cells to MIC>99 for antimycobacterial activity against multi-drug resistant Mycobacterium tuberculosis 8666/2010 after 14 days; assay type: toxicity; conditions: read-out: Selectivity Index; procedure, shortened: as §1
[10] = Selectivity index, ratio of IC50 for human HepG2 cells to MIC>99 for antimycobacterial activity against multi-drug resistant Mycobacterium tuberculosis 234/2005 after 14 days; assay type: toxicity; conditions: read-out: Selectivity Index; procedure, shortened: as §1
[11] = Selectivity index, ratio of IC50 for human HepG2 cells to MIC>99 for antimycobacterial activity against multi-drug resistant Mycobacterium tuberculosis Praha 4 after 21 days; assay type: toxicity; conditions: read-out: Selectivity Index; procedure, shortened: as §1
[12] = Selectivity index, ratio of IC50 for human HepG2 cells to MIC>99 for antimycobacterial activity against multi-drug resistant Mycobacterium tuberculosis Praha 1 after 21 days; assay type: toxicity; conditions: read-out: Selectivity Index; procedure, shortened: as §1
[13] = Selectivity index, ratio of IC50 for human A431 cells to MIC>99 for antimycobacterial activity against multi-drug resistant Mycobacterium tuberculosis Praha 1 after 21 days; assay type: toxicity; conditions: read-out: Selectivity Index
[14] = Selectivity index, ratio of IC50 for human A431 cells to MIC>99 for antimycobacterial activity against multi-drug resistant Mycobacterium tuberculosis 234/2005 after 21 days; assay type: toxicity; conditions: read-out: Selectivity Index
[15] = tested on: Mycobacterium tuberculosis; experiment: Antimycobacterial activity against multi-drug resistant Mycobacterium tuberculosis Praha 1 after 14 days; assay type: functional; conditions: Praha 1, 336 h; procedure, shortened: as §2
[16] = tested on: Mycobacterium tuberculosis; experiment: Antimycobacterial activity against multi-drug resistant Mycobacterium tuberculosis 7357/1998 after 21 days; assay type: functional; conditions: 7357/1998, 504 h; procedure, shortened: as §2
[17] = Selectivity index, ratio of IC50 for human A431 cells to MIC>99 for antimycobacterial activity against multi-drug resistant Mycobacterium tuberculosis Praha 4 after 21 days; assay type: toxicity; conditions: read-out: Selectivity Index
Procedure, shortened: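 SI from A431 IC50 and M. tuberculosis MIC. A431 cells: DMEM + 10% FBS, seeded 10,000/well, treated after 24 h for 48 h, 0.1% DMSO (100%) and 10% SDS (0%) controls, MTS absorbance at 490 nm.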

[18] = tested on: Mycobacterium tuberculosis; experiment: Antimycobacterial activity against multi-drug resistant Mycobacterium tuberculosis 9449/2007 after 21 days; assay type: functional; conditions: 9449/2007, 504 h; procedure, shortened: as §2
[19] = Selectivity index, ratio of IC50 for human A431 cells to MIC>99 for antimycobacterial activity against multi-drug resistant Mycobacterium tuberculosis Praha 1 after 14 days; assay type: toxicity; conditions: read-out: Selectivity Index
[20] = Selectivity index, ratio of IC50 for human HepG2 cells to MIC>99 for antimycobacterial activity against multi-drug resistant Mycobacterium tuberculosis 234/2005 after 21 days; assay type: toxicity; conditions: read-out: Selectivity Index; procedure, shortened: as §1
[21] = Selectivity index, ratio of IC50 for human A431 cells to MIC>99 for antimycobacterial activity against multi-drug resistant Mycobacterium tuberculosis 8666/2010 after 14 days; assay type: toxicity; conditions: read-out: Selectivity Index
[22] = tested on: Mycobacterium tuberculosis; experiment: Antimycobacterial activity against multi-drug resistant Mycobacterium tuberculosis Praha 4 after 14 days; conditions: Praha 4, 336 h
[23] = tested on: Mycobacterium tuberculosis; experiment: microbe, parasite or virus in culture; conditions: 234/2005, 336 h
[24] = Selectivity index, ratio of IC50 for human HepG2 cells to MIC>99 for antimycobacterial activity against multi-drug resistant Mycobacterium tuberculosis 7357/1998 after 21 days; assay type: toxicity; conditions: read-out: Selectivity Index; procedure, shortened: as §1
[25] = Selectivity index, ratio of IC50 for human A431 cells to MIC>99 for antimycobacterial activity against multi-drug resistant Mycobacterium tuberculosis 7357/1998 after 14 days; assay type: toxicity; conditions: read-out: Selectivity Index
[26] = tested on: Mycobacterium tuberculosis; experiment: Antimycobacterial activity against multi-drug resistant Mycobacterium tuberculosis 7357/1998 after 14 days; assay type: functional; conditions: 7357/1998, 336 h; procedure, shortened: as §2
[27] = Selectivity index, ratio of IC50 for human HepG2 cells to MIC>99 for antimycobacterial activity against multi-drug resistant Mycobacterium tuberculosis 9449/2007 after 14 days; assay type: toxicity; conditions: read-out: Selectivity Index; procedure, shortened: as §1
[28] = Selectivity index, ratio of IC50 for human A431 cells to MIC>99 for antimycobacterial activity against multi-drug resistant Mycobacterium tuberculosis Praha 4 after 14 days; assay type: toxicity; conditions: read-out: Selectivity Index
[29] = Selectivity index, ratio of IC50 for human A431 cells to MIC>99 for antimycobacterial activity against multi-drug resistant Mycobacterium tuberculosis 9449/2007 after 21 days; assay type: toxicity; conditions: read-out: Selectivity Index
[30] = tested on: Mycobacterium tuberculosis; experiment: Antimycobacterial activity against multi-drug resistant Mycobacterium tuberculosis 8666/2010 after 14 days; assay type: functional; conditions: 8666/2010, 336 h; procedure, shortened: as §2
[31] = Selectivity index, ratio of IC50 for human A431 cells to MIC>99 for antimycobacterial activity against multi-drug resistant Mycobacterium tuberculosis 234/2005 after 14 days; assay type: toxicity; conditions: read-out: Selectivity Index
[32] = tested on: Mycobacterium tuberculosis; experiment: Antimycobacterial activity against multi-drug resistant Mycobacterium tuberculosis Praha 1 after 21 days; assay type: functional; conditions: Praha 1, 504 h; procedure, shortened: as §2
[33] = tested on: Mycobacterium tuberculosis; experiment: Antimycobacterial activity against multi-drug resistant Mycobacterium tuberculosis 8666/2010 after 21 days; assay type: functional; conditions: 8666/2010, 504 h; procedure, shortened: as §2
[34] = Selectivity index, ratio of IC50 for human HepG2 cells to MIC>99 for antimycobacterial activity against multi-drug resistant Mycobacterium tuberculosis 7357/1998 after 14 days; assay type: toxicity; conditions: read-out: Selectivity Index; procedure, shortened: as §1
[35] = Selectivity index, ratio of IC50 for human A431 cells to MIC>99 for antimycobacterial activity against multi-drug resistant Mycobacterium tuberculosis 9449/2007 after 14 days; assay type: toxicity; conditions: read-out: Selectivity Index
[36] = tested on: Mycobacterium tuberculosis; experiment: Antimycobacterial activity against multi-drug resistant Mycobacterium tuberculosis Praha 4 after 21 days; assay type: functional; conditions: Praha 4, 504 h; procedure, shortened: as §2

O=[N+]([O-])c1cc(-c2nnc(SCc3ccccc3)n2Cc2ccccc2)cc(C(F)(F)F)c1
0.06 µM: MIC99 [8] | MIC99 [15] | MIC99 [16] | MIC99 [18] | MIC99 [22] | MIC99 [23] | MIC99 [26] | MIC99 [30] | MIC99 [32] | MIC99 [36]
0.125 µM: MIC99 [5] | MIC99 [33]
> 100: selectivity ratio at 504 h [1] | selectivity ratio at 336 h [2] | selectivity ratio at 504 h [3] | selectivity ratio at 504 h [4] | selectivity ratio at 336 h [6] | selectivity ratio at 504 h [7] | selectivity ratio at 336 h [9] | selectivity ratio at 336 h [10] | selectivity ratio at 504 h [11] | selectivity ratio at 504 h [12] | selectivity ratio at 504 h [13] | selectivity ratio at 504 h [14] | selectivity ratio at 504 h [17] | selectivity ratio at 336 h [19] | selectivity ratio at 504 h [20] | selectivity ratio at 336 h [21] | selectivity ratio at 504 h [24] | selectivity ratio at 336 h [25] | selectivity ratio at 336 h [27] | selectivity ratio at 336 h [28] | selectivity ratio at 504 h [29] | selectivity ratio at 336 h [31] | selectivity ratio at 336 h [34] | selectivity ratio at 336 h [35]
